According to ChEMBL document CHEMBL4513216, “Probing the Open Global Health Chemical Diversity Library for Multistage-Active Starting Points for Next-Generation Antimalarials” (ACS Infect Dis, 2020):

Experiment: Toxicity liver stage against HepG2, at 10uM
Format: cell-based
Parameters: test concentration 10 uM, cell line HepG2-A16-CD81EGFP
Details: human, HepG2-A16-CD81EGFP cells; read-out: INHIBITION
Summary of the method: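 Uninfected HepG2-A16-CD81EGFP cells, 3 × 10^3 per well, 1536-well, plated on prespotted compound at 10 μM final, parasite-free screening media added to match infected plates; puromycin 10 μM positive, DMSO 0.5% negative; run in parallel with 48 h PbLuc assay at 37 °C, 5% CO2; viability by CellTiter-Glo luminescence, normalized to controls.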

SMILES | cytotoxicity at 10 µM
COCCO[C@H]1COCCN(C2CCN(C)CC2)C1 | 3.08%
O=C1CO[C@H]2CN(Cc3ccc(C(F)(F)F)cc3)C[C@H]2N1 | -4.63%
Cc1cc(O)cc2c(=O)oc(CC(C)O)cc12 (configuration not stated) | 0.346%
Cc1nc(-c2ccoc2)n(CC(=O)NCC(C)C)c1C | -1.49%
NC1(CNC(=O)c2cc3ccccc3[nH]2)CCCC1 | 15.5%
COc1ccc2c(c1)CN(C)C(=O)CCN2CC(O)C(F)(F)F (configuration not stated) | -6.84%
Cc1occc(=O)c1OCC(=O)N1CCc2ccccc2C1 | -0.765%
CC(C)CNC(=O)CNc1c(NCc2ccccn2)c(=O)c1=O | -9.06%
CC(=O)CSc1nc2c(cnn2CCO)c(=O)[nH]1 | -2.22%
CCCc1cc(=O)[nH]c2nnc(SCC(=O)NCCc3ccccc3)n12 | 14.2%
CCN1CCOCC2(CCCN(C(=O)c3cnccn3)C2)C1 (configuration not stated) | 6.21%
COCCN(CCOC)C(=O)c1ccn(-c2ccc3ccccn23)n1 | 7.22%
O=C(NC1CCCC1)c1nc2c(o1)CN(C(=O)CCO)C2 | 5.38%
O=C(Nc1ccccc1)C1=NOC2(CCCN(C(=O)N3CCCC3)C2)C1 (configuration not stated) | -1.66%
O=C(c1cccs1)N1CCOCC2(C1)CN(c1ccccc1)C(=O)CO2 (configuration not stated) | -0.756%
O=C(c1ccco1)N1CCCC2(CN(Cc3ccoc3)CCO2)C1 (configuration not stated) | -2.59%
Cc1cc(NCCO)nc(N2CCN(C)CC2)c1C#N | -17.4%
Cc1cnc(N2CCC3(CCN(CC4CC4)C3=O)CC2)nc1 | 6.17%
Cn1cc(CN2CCCn3cnc(CN4CCCC4=O)c3C2)cn1 | -1.39%
Cc1ccoc1C(=O)N1CC[C@H]2O[C@@H](C)C[C@H]2C1 | -4.93%
O=C(c1ccsc1)N1CCc2c(COCc3ccncc3)cncc2C1 | -1.48%
COc1cccc(OCCc2nnc(NC(C)=O)s2)c1 | 4.84%
CCn1nc(C)c2ncnc(NCCCN3CCOCC3)c21 | 2.06%

SMILES | cytotoxicity at 10 µM
CCS(=O)(=O)N1C[C@@H](C(=O)NC(C)C)[C@@]2(Cc3ccccc3C(=O)N2)C1 | 1.11%
CC(C)N1CCCCC1c1cc(CO)[nH]n1 (configuration not stated) | 4.61%
CNc1ncc(C(=O)N2CCOC(C(=O)Nc3ccccc3)C2)cn1 (configuration not stated) | -4.35%
O=C(O)c1cncc(Cc2ccccc2F)c1 | 0.812%
NCc1cccc(-c2cccnc2C(=O)NCCN2CCCC2)c1 | -6.9%
Cc1ccccc1CC(=O)N1C[C@@H](O)[C@H](N2CCOCC2)C1 | -4.05%
O=C(NC1CC1)c1cc(C2CCCN(Cc3ccccn3)C2)no1 (configuration not stated) | -31.9%
O=C(Cc1ccccn1)N1CCC(c2noc(-c3ccncc3)n2)CC1 | -26.8%
O=C(c1ccco1)N1CCC(n2nc(-c3ccco3)ccc2=O)CC1 | -20.5%
Cc1ccc2nc(C3CCN(CC(C)C)CC3)nc(O)c2c1 | 7.69%
N#CCCN(CCC#N)Cc1ccc(Br)c2cccnc12 | 1.73%
CCC1(CC)CC(=O)N(CC(O)c2cccc(Br)c2)C1=O (configuration not stated) | 3.89%
COCCN(C(=O)c1ccsc1)c1ccc(C#N)cc1 | 4.19%
CC(C)CCn1ccc(NC2CCSC2)n1 (configuration not stated) | 6.93%
CC(C)(C)C(=O)NCCC(=O)NS(=O)(=O)c1cccc(C#N)c1 | 1.01%
O=C1CC(N(C(=O)c2ccccc2Br)C2CC2)C(=O)N1 (configuration not stated) | 10.3%
Cn1cc(C(=O)N2CCN(Cc3cscn3)CC2)ccc1=O | -4.79%
Cc1ccc(C(=O)NCCCS(=O)(=O)c2ccccc2)c(=O)[nH]1 | -4.97%
CC(C(=O)Nc1ccnn1C(C)C)N1CCN(Cc2ccccc2)CC1 (configuration not stated) | -7.55%
CC(C)(C)n1ncc2c1CCCC2NCc1cccc(C(N)=O)c1 (configuration not stated) | -0.25%
CC(C)(C)OC(=O)N1CCC(C(=O)NCc2cc3ccccc3[nH]2)C1 (configuration not stated) | 2.34%
CN(Cc1ccc(F)cc1)S(=O)(=O)N1CCOCC1 | 2.35%
CNC(=O)c1ccc(CNC(=O)c2ccc(Cl)cc2F)cc1 | 5.66%

SMILES | cytotoxicity at 10 µM
CCNC(=O)C1CCCN1S(=O)(=O)c1sc(=O)[nH]c1C (configuration not stated) | 1.34%
CCOC(=O)c1nc(CN2CCN(C(=O)NC3CCCCC3)CC2)cs1 | -3.47%
O=C(NC(CN1CCCC1)c1ccccc1)c1c(O)cc(F)cc1F (configuration not stated) | -2.3%
O=C(Nc1nncs1)N(Cc1cccc(O)c1)C1CC1 | 4.14%
Cc1cccc(C2CCCN2C(=O)CCS(C)(=O)=O)c1C (configuration not stated) | -0.272%
Cc1noc(C2CCN(C(C)c3nc(C4CC4)no3)CC2)n1 (configuration not stated) | 7.57%
CC(C)N(CCNCc1ccc(C#N)cc1)C1CC1 | -2.54%
COc1ccc(C)c2c1N(C(=O)c1cnc(C)s1)CCC2 | -1.46%
CC(C)c1nsc(N2CCSCC2)n1 | -11.6%
Cc1c(Br)cccc1C(=O)Nc1cc(C(N)=O)n(C)c1 | 0.71%
CC(C)(C)S(=O)(=O)c1ccc(N2CCC(n3cccn3)CC2)cn1 | 22.3%
CC(=O)c1cccc(NC(=O)N2CCCCC2CN2CCCC2=O)c1 (configuration not stated) | 0.582%
CC(Nc1ccc(Oc2cccc(C#N)c2)cc1)C(=O)NC1CC1 (configuration not stated) | 6.91%
CN1CCN(c2ccc(NC(=O)c3ccoc3)c(C(F)(F)F)c2)CC1 | -4.1%
Cc1ccccc1C1(CNC(=O)c2cccc(S(C)(=O)=O)c2)CC1 | -0.185%
CN(c1ccc(C(N)=O)nn1)C1CCC1 | 9%
Cn1cnnc1C1CCN(c2cncc(-n3cccn3)n2)CC1 | -8.37%
CC(C)c1cccc(CSc2nnc(CN3CCCC3=O)o2)n1 | 3.59%
CCC(C)NC(=O)Cc1c(C)nc2c(c1C)c(=O)[nH]n2C (configuration not stated) | -11.4%
COc1ncccc1NC(=O)C1CC(=O)N(Cc2ccccn2)C1 (configuration not stated) | -1.2%
CCc1nc(C2CCCN(C(=O)c3cnn(CC)c3)C2)no1 (configuration not stated) | 4.16%
O=C(c1cc(-c2ccco2)nc2c(Cl)cccc12)N1CC[C@H]2CNC[C@H]21 | -3.29%
Cc1c(Cl)cc(C(=O)N(CCO)Cc2nccn2C)cc1Cl | 2.66%

SMILES | cytotoxicity at 10 µM
CCN(C)C(=O)c1coc(COc2ccccc2)n1 | 3.36%
CSCCC(=O)N1CCCC(c2ncc[nH]2)C1 (configuration not stated) | -1.64%
O=C(CC1CCc2ccccc21)NCCSc1ccccn1 (configuration not stated) | -0.214%
Cc1nc(CCN2CCCCC2)n(-c2ccc(F)cc2)n1 | -2.23%
CC(C)S(=O)(=O)N1C[C@H]2OC(=O)N(CCc3cccc(Cl)c3)[C@H]2C1 | 0.642%
CCN(Cc1cnn(CC)c1)Cc1c(Cl)cncc1Cl | -2.65%
CCCn1cc(-c2cc(-c3c[nH]cn3)c(C#N)c(N)n2)c(C)n1 | 10.3%
CCOc1ccccc1-n1c(C2CC2)n[nH]c1=O | 1.12%
CCCn1nc(C)c(CNS(=O)(=O)NCc2ccccc2)c1C | -5.05%
CN1CCC2(CC1)CN(Cc1ccc(C3CCCCO3)o1)CCCN2C (configuration not stated) | -5.35%
CNc1cc(C)nc(-c2cc(NC)nc3[nH]ccc23)n1 | -3.92%
c1cnnc(-c2noc(CCN3CCCO3)n2)c1 | -3.61%
COCCN1C[C@@H](C(=O)O)[C@H](c2ccccc2C)C1 | 3%
O=C1O[C@@H]2CN(S(=O)(=O)N3CCCC3)C[C@@H]2N1CCc1cccc(Cl)c1 | -2.9%
O=C(c1ccc(C2CCNC2)cc1)N1CCC(N2CCC(O)CC2)CC1 (configuration not stated) | -7.62%
COc1ccc(-c2nc(CN3CCOCS3(=O)=O)c(C)o2)cc1 | -0.0714%
Cc1ccc(NC(=O)N2CCCC2)c(OCC2CCCO2)c1 (configuration not stated) | 6.36%
CCc1nnc2n1CCN(C(C(=O)NC1CC1)c1ccccc1)C2 (configuration not stated) | -7.07%
CCN(CC1CCOC1)C(=O)Nc1ccc(N2CCCCC2)nc1 (configuration not stated) | -6.45%
O=C(CCOc1cccc(Cl)c1)N1CCN(c2cnccn2)CC1 | -0.284%
O=C(NCc1nnc2n1CCC2)N1CCc2sccc2C1 | -12.5%
CN(C)CCC1CCN(Cc2ccn(C)c(=O)c2)CC1 | -12.5%
COc1ccc(C(=O)N(C)Cc2nnc3ccccn23)c(OC)c1OC | -11.5%

SMILES | cytotoxicity at 10 µM
Cc1nc(C)n(CC2CCCN2CCC(=O)N2CCCCC2)n1 (configuration not stated) | -2.67%
O=C(CCc1ccccn1)N1CCCC1 | -6.96%
Cc1ncc(CN2CCOC(CN(C)c3cccnn3)C2)s1 (configuration not stated) | 2.86%
CC(C)(C)c1cn2nc(N3CCCC(Cn4cncn4)C3)sc2n1 (configuration not stated) | -9.32%
COc1ncccc1NC(=O)c1cccc(C)n1 | 2.3%
CC(C)OCCN1CCN(C(=O)c2cccc(CC#N)c2)CC1 | 0.119%
COCCN1CCN(Cc2cccc(C(=O)N(C)C)c2)CC1C (configuration not stated) | 5%
Cc1cnn(CCNCc2ccccc2OCc2cccnc2)c1 | 3.8%
Cc1cc(CN2Cc3ccccc3CC2c2nnc(C)o2)on1 (configuration not stated) | -0.962%
Cc1nc(Nc2nncs2)cc(C2CCCN2)n1 (configuration not stated) | -1.03%
CN(C)C(=O)Cn1c(C2CC2)c(CN2CCC(O)CC2)c2cccnc21 | -4.9%
c1csc(CN2CCC3(CC2)CCN(CC2CCOCC2)C3)n1 | 3.83%
CO[C@H]1CCN(C2CCOCC2)C[C@@H]1Cc1ccccc1 | 3.11%
CN(C)CCOCc1cncc2c1CCN(Cc1ccccn1)C2 | 2.2%
CO[C@H]1CCN(C2CCC2)[C@@H]2CN(Cc3ccncc3)C[C@H]12 | 8.13%
CNC(=O)CN1CCO[C@H]2CN(C(=O)C3CC3)C[C@H]21 | 7.52%
Cn1cc(N2CC3(COCCN(Cc4ccccn4)C3)OCC2=O)cn1 (configuration not stated) | -79.1%
Cc1ccc(CN2CCc3ncnc(-c4ccoc4)c3CC2)o1 | 0.968%
CN1[C@H](CN2CCCC2)C[C@@H]2CN(C(=O)Cc3ccsc3)CC[C@@H]21 | -3.45%
O=C(CC(F)(F)F)N1C[C@@H]2CC[C@H]1CN(Cc1ccccc1)C2 | -3.63%
